An excerpt weighted towards active compounds, which were near 2.1% of everything screened.
EP2 modulator – modulates human prostaglandin E2 receptor EP2 signaling | EP2-expressing cells, cAMP HTRF FRET, PGE2 co-stimulation | P43116 | AID 940 | induction, % at 25 µM | 260,000 tested, 0.83% active;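 active = compounds whose cAMP rise, as percent of the full-agonist control response, exceeds 60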;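 also: rat C6 glioma line stably carrying human EP2 under a CMV promoter; the protocol text gives 20 µM as final concentration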
Target sequence (P43116 whole entry, looked up): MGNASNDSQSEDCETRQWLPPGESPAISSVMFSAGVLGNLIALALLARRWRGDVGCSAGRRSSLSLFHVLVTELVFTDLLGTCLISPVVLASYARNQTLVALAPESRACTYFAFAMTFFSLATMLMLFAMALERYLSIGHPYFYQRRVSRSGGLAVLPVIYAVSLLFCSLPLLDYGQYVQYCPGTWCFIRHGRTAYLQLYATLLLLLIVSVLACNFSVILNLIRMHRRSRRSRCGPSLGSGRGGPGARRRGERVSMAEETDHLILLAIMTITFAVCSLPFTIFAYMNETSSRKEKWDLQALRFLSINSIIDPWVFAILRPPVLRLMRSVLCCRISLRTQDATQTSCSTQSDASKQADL
FXIa inh – blocks human coagulation factor XIa protease activity. P03951. purified FXIa, Boc-Glu-Ala-Arg-AMC fluorogenic substrate. inhibition, % at 5 µM. 220,000 tested, 0.14% active;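 active = inhibition of at least 40%; inactive = inhibition below 40%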;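 also: fluorescence of freed AMC excited at 355 nm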
Thrombin inh – inhibitors of human thrombin; 220,000 tested, 0.26% active; alpha-thrombin, Boc-VPR-AMC fluorogenic substrate cleavage; inhibition, % at 5 µM;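 active = inhibition at or above 40%; inactive = inhibition below 40%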
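Material: human alpha-thrombin protein; Also added: Boc-VPR-AMC substrate, 15 µM final; Timing: enzyme reaction carried out at room temperature; Signal: fluorescence, ex 355 nm, em 460 nm; Measure: % inhibition of thrombin; Controls: enzyme without compound as high, wells lacking enzyme as low.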
EP2 antag – EP2 receptor (human) inhibition; C6 glioma cells expressing human EP2, cAMP TR-FRET; cells stimulated with saturating PGE2; inhibition, % at 25 µM; 260,000 tested, 0.52% active;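 active = percent inhibition above 40 after rounding to a whole number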;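 also: rat C6 glioma host cells with rolipram phosphodiesterase inhibitor present; the protocol text gives 20 µM as final concentration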
FXIIa inh 1536 – inhibitors of human coagulation factor XIIa | P00748 | purified FXIIa, Boc-QGR-AMC fluorogenic substrate, 2 h | inhibition, % at 5 µM | 220,000 tested, 0.3% active; in the data active = inhibition above about 40%
hK5 inh – kallikrein 5 (human) inhibition | inhibition, % at 5 µM | recombinant hK5, fluorogenic AMC substrate cleavage | 210,000 tested, 0.59% active | Q9Y337 | AID 873;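 active = inhibition of 40% or more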
Target sequence (Q9Y337 67-293 limits assumed): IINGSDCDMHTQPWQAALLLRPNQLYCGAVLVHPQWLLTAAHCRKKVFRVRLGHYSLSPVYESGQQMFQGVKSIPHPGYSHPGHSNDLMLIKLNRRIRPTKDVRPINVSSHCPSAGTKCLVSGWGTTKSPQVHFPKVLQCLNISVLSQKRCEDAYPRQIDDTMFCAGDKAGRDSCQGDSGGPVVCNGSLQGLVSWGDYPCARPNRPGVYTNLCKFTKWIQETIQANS
EP2 cAMP induct – human EP2 receptor cAMP induction, negative in counter-screens; shares compounds with EP2 modulator; C6 glioma EP2 cells, cAMP HTRF induction; plus low (about EC15) PGE2 agonist; AID 1080; 1,300 tested, 47% active; calls only at 20 µM (by protocol);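 active = cAMP induction above 50% in the main assay while under 30% in all four parallel counter assays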;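 also: rat C6 glioma cells stably expressing human EP2 receptor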
A number is an active result; - = inactive; . = no result given; + = active, no number.

SMILES	EP2 modulator	FXIa inh	Thrombin inh	EP2 antag	FXIIa inh 1536	hK5 inh	EP2 cAMP induct
COc1ccc(C(=O)C[N+]2=C(C)c3ccccc3CC2)cc1	-	.	.	-	.	.	.
Cc1ccc(-n2nc3c(=S)[nH]nc(C)c3c2C)cc1	81	-	-	.	-	-	-
CCC(C)(C(=O)NC1CCCCC1)N(C(=O)C1CCC(=O)N1)c1ccccc1 (stereo not given)	67	-	-	-	-	-	-
CCOC(=O)c1ccccc1NC(=O)CSc1ccccc1	79	-	-	-	-	-	-
CCn1c(C)cc2cc(NC(=O)c3c(-c4ccncc4)noc3C)ccc21	-	.	.	-	.	.	.
CN(C)C(=O)c1cn(N(C)c2ncc(C(F)(F)F)cc2Cl)c(=O)c2ccccc12	-	-	-	-	-	-	.
CC(=O)CSc1nc(-c2cccs2)c(C#N)c(=O)[nH]1	68	-	-	-	-	-	-
NC(=O)CSc1nnc(-c2cccc(S(=O)(=O)N3CCOCC3)c2)n1C1CCCCCC1	81	-	-	-	-	-	-
CN(C)c1ccc(P(=O)(OCc2ccccc2)C(O)c2ccncc2)cc1 (stereo not given)	-	-	-	.	-	-	.
CCCCCCC/C=C\CCCCCCCCC(=O)O	94	.	.	-	.	.	+
CCCCOc1ccccc1Cn1c(=O)oc2ccccc21	62	-	-	-	-	-	+
COc1cc(-c2noc(-c3cccc(Cl)c3)n2)cc(OC)c1OC	-	-	-	-	-	-	+
OC1(c2ccccc2)CCN(Cc2ccccc2)CC1	-	-	-	-	-	-	.
CCOC(=O)c1ccccc1NC(=O)COc1ccccc1	79	-	-	-	-	-	-
COc1ccc(-c2nnc3ccc(SCC(=O)Nc4nc5ccccc5s4)nn23)cc1OC	66	-	-	-	-	-	-
CCOC(=O)Cc1cc(-c2ccccc2)nc2ccc3ccccc3c12	-	-	-	.	-	-	.
CCn1c2cc(C)oc2c2cnn(CC(=O)OC(C)C)c(=O)c21	-	.	.	.	.	.	.
O=C(OCC(=O)N1N=C(c2ccc(Cl)cc2)CC1c1ccco1)c1ccco1 (stereo not given)	69	-	-	-	-	-	-
COC(=O)c1ccc(-c2ccco2)n1Cc1cccc(C)c1	77	-	-	-	-	-	+
CC(C)(C)C1CCc2onc(C(=O)Nc3cccnc3)c2C1 (stereo not given)	-	-	-	-	-	-	-
CCn1c(SCC(=O)Nc2cccc(C)c2C)nnc1-c1ccco1	-	.	.	-	.	.	.
N#Cc1sc2nc(N3CCCCC3)c3c(c2c1N)CCCC3	73	-	-	-	-	-	+
O=C(Nc1cccc(Cl)c1)Nc1ncc(C(F)(F)F)cc1Cl	-	.	.	-	.	.	.
CC1CCCN(C(=O)CSc2cnc3ccccc3n2)C1 (stereo not given)	68	-	-	-	-	-	-
N#CC(C#N)C1(c2c(C34CC5CC(CC(C5)C3)C4)[nH][nH]c2=O)C(=O)Nc2ccccc21 (stereo not given)	-	.	.	-	.	.	.
SMILES	EP2 modulator	FXIa inh	Thrombin inh	EP2 antag	FXIIa inh 1536	hK5 inh	EP2 cAMP induct
CCNc1nc(NCC)nc(SCCOc2ccc(C)cc2)n1	82	-	-	-	-	-	+
COc1ccc(CN2C(=O)CN=C2Nc2cc(C)ccc2C)cc1	70	-	-	-	-	-	-
O=C(CO/N=C/c1ccccc1)N1c2ccccc2Oc2ccccc21	66	-	-	-	-	-	-
Cc1ccc(CN(CCCn2ccnc2)Cc2ccc(O)cc2)s1	-	.	.	-	.	.	.
Cc1cc(O)ccc1C1(c2ccc(O)cc2C)OC(=O)c2ccccc21	67	-	-	-	-	-	-
Cc1cc([N+](=O)[O-])ccc1NC(=O)c1ccco1	-	-	-	-	-	-	.
CCc1ccc2c(c1)c1nnc(SCC(=O)N3CCCCC3)nc1n2C	-	.	.	-	.	.	.
O=C(CN1N=C(c2ccccc2)Cn2c(cc3sccc32)C1=O)NCCc1ccccc1	-	.	.	.	.	.	.
Nc1ccccc1CCCC(=O)O	107	.	.	-	.	.	-
CCOC(=O)c1ccccc1NC(=O)C(C)Oc1ccccc1 (stereo not given)	-	-	-	-	-	-	+
CCc1nc(N2CCC(C)CC2)c2oc3ccccc3c2n1	70	-	-	-	-	-	-
CC(C)C(=O)c1cn(CC(=O)NC2CCCC2)c2ccccc12	-	.	.	-	.	.	.
Cn1c(=O)c2c(nc(SCC(=O)N3CCc4ccccc4C3)n2C)n(C)c1=O	82	-	-	-	-	-	-
COC(=O)CNC(=O)C(Cc1c[nH]c2ccccc12)NC(=O)Oc1ccccc1 (stereo not given)	-	-	-	-	-	-	.
CC(=O)[C@@]1(O)CC[C@H]2[C@@H]3CCC4=CC(=O)CC[C@]4(C)[C@H]3[C@@H](O)C[C@@]21C	-	-	-	-	-	-	.
Cc1cccc2cc(C(c3nnnn3Cc3ccc(F)cc3)N3CCCCC3)c(=O)[nH]c12 (stereo not given)	-	.	.	-	.	.	.
COC(=O)C1C(=O)C2=C(CC1C)Nc1ccccc1NC2c1ccc(C(C)C)cc1 (stereo not given)	-	.	.	-	.	.	.
CCc1nnc(NC(=O)CSc2nncn2N)s1	-	.	.	-	.	.	.
Nc1ccc2c(c1)Cc1cc([N+](=O)[O-])ccc1-2	-	-	-	-	-	-	.
O=C(c1cccnc1)N1CCCC(n2nc(-c3cccs3)ccc2=O)C1 (stereo not given)	-	.	.	.	.	.	.
COC(=O)c1cn(C(=O)OC)c2ccccc12	-	-	-	-	-	-	.
O=C(Nc1ccc(I)cc1)C1CC(=O)N(c2ccc(Cl)cc2)C1 (stereo not given)	-	.	.	-	.	.	.
CCCn1c2ccccc2c2nc3ccccc3nc21	78	-	-	-	-	-	+
COc1ccc(N(Cc2cc3ccccc3[nH]c2=O)C(=O)C2CCCO2)cc1 (stereo not given)	-	-	-	-	-	-	.
COc1ccccc1C(=O)NNC(=O)c1ccc(Cl)cc1	-	-	-	-	-	-	.
SMILES	EP2 modulator	FXIa inh	Thrombin inh	EP2 antag	FXIIa inh 1536	hK5 inh	EP2 cAMP induct
COc1ccc(-c2noc(-c3ccccc3C(=O)Nc3cccnc3)n2)cc1	-	-	-	-	-	-	+
Cc1ccc(Cl)cc1NC(=O)C(=O)N1CCCCC1	-	-	-	-	-	-	.
COc1ccc(-c2nnc(SCC(N)=O)n2N)cc1	-	-	-	-	-	-	.
Cc1ccccc1-n1c(=O)[nH]c(=O)c2c(N)c(C(=O)c3ccc(Cl)cc3)sc21	66	-	-	-	-	-	-
CCc1cc2cc3c(cc2nc1SCC(=O)OC(C)C)OCO3	81	-	-	-	-	-	+
CCOc1ccccc1Cn1c(=O)sc2ccccc21	83	-	-	-	-	-	+
O=C(c1ccc(O)cc1)c1ccc(C(=O)c2ccc(O)cc2)cc1	-	-	-	-	-	-	.
COc1ccc(N2CC(C(=O)Nc3ccc(S(=O)(=O)Nc4nc(C)cc(C)n4)cc3)CC2=O)cc1 (stereo not given)	-	-	-	-	-	-	.

Compound activity as filed in PubChem.
